Results reported in ChEMBL document CHEMBL1806356, “Synthesis, characterization and antimicrobial studies of some new pyrazole incorporated imidazole derivatives” (Eur J Med Chem, 2011).

What was measured:
Nannizzia gypsea [1] = test: Antifungal activity against Microsporum gypseum at 1000 ug/ml after 72 hrs by agar diffusion method; format: functional; settings: read-out: DIZ
Summary of the method: (§1)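 Fungal spores were suspended in normal saline (one loopful in 3 mL) and lawned on agar plates. Wells were punched with a sterile cork borer and loaded with test compound in DMSO at the different concentrations. A DMSO solvent control was included. Petri dishes were prepared in triplicate and held at 25 °C for 72 h.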

Candida albicans [2] = test: Antifungal activity against Candida albicans at 500 ug/ml after 72 hrs by agar diffusion method; format: functional; settings: read-out: DIZ; summary of the method: as §1
Salmonella typhimurium [3] = test: Antibacterial activity against Salmonella Typhimurium assessed as zone of inhibition at 1000 ug/ml after 24 hrs by agar diffusion method; format: functional, Salmonella enterica subsp. enterica serovar Typhimurium; settings: Salmonella enterica, read-out: IZ
Summary of the method: (§2)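 Well diffusion on Mueller-Hinton agar seeded with 24 h old bacterial cultures. Test compounds were dissolved in DMSO at 1 and 0.5 mg/mL and added to labeled wells. Plates were incubated 24 h at 37 °C. The inhibition zone around each well was measured in mm. Triplicate experiments, standard deviation calculated.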

Aspergillus flavus [4] = test: Antifungal activity against Aspergillus flavus at 1000 ug/ml after 72 hrs by agar diffusion method; format: functional; settings: read-out: DIZ; summary of the method: as §1
Trichophyton rubrum [5] = test: Antifungal activity against Trichophyton rubrum at 500 ug/ml after 72 hrs by agar diffusion method; format: functional; settings: read-out: DIZ; summary of the method: as §1
Candida albicans [6] = test: Antifungal activity against Candida albicans at 1000 ug/ml after 72 hrs by agar diffusion method by agar diffusion method; format: functional; settings: read-out: DIZ; summary of the method: as §1
Aspergillus flavus [7] = test: Antifungal activity against Aspergillus flavus at 500 ug/ml after 72 hrs by agar diffusion method; format: functional; settings: read-out: DIZ; summary of the method: as §1
Escherichia coli [8] = test: Antibacterial activity against Escherichia coli ATCC 25922 assessed as zone of inhibition at 500 ug/ml after 24 hrs by agar diffusion method; format: functional; settings: ATCC 25922, 24 h, read-out: IZ; summary of the method: as §2
Clostridium perfringens [9] = test: Antibacterial activity against Clostridium perfringens assessed as zone of inhibition at 1000 ug/ml after 24 hrs by agar diffusion method; format: functional; settings: read-out: IZ
Summary of the method: (§3)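 Well diffusion on Mueller-Hinton agar seeded with 24 h old cultures. Compounds dissolved in DMSO at 1 and 0.5 mg/mL and added to wells punched with a sterile cork borer, with a DMSO-only control. Plates incubated 24 h at 37 °C. Read-out was the inhibition zone in mm, run in triplicate, standard deviation calculated.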

Bacillus subtilis [10] = test: Antibacterial activity against Bacillus subtilis assessed as zone of inhibition at 1000 ug/ml after 24 hrs by agar diffusion method; format: functional; settings: read-out: IZ; summary of the method: as §2
Pseudomonas aeruginosa [11] = test: Antibacterial activity against Pseudomonas aeruginosa ATCC 27853 assessed as zone of inhibition at 1000 ug/ml after 24 hrs by agar diffusion method; format: functional; settings: ATCC 27853, 24 h, read-out: IZ; summary of the method: as §2
Escherichia coli [12] = test: Antibacterial activity against Escherichia coli ATCC 25922 assessed as zone of inhibition at 1000 ug/ml after 24 hrs by agar diffusion method; format: functional; settings: ATCC 25922, 24 h, read-out: IZ; summary of the method: as §2
Clostridium perfringens [13] = test: Antibacterial activity against Clostridium perfringens assessed as zone of inhibition at 500 ug/ml after 24 hrs by agar diffusion method; format: functional; settings: read-out: IZ; summary of the method: as §3
Nannizzia gypsea [14] = test: Antifungal activity against Microsporum gypseum at 500 ug/ml after 72 hrs by agar diffusion method; format: functional; settings: read-out: DIZ; summary of the method: as §1
Mus musculus [15] = test: Toxicity in Swiss albino mouse assessed as mortality at 1000 to 3000 mg/kg, po administered as single dose measured at 4th to 24th hrs; format: organism-based; design: dose 1000-3000 mg/kg, route oral; settings: in vivo
Summary of the method: (§4)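 Single oral dose of 1000 to 3000 mg/kg, given as a fine suspension in double distilled water with Tween 80. Animals housed under a light/dark cycle. Toxic symptoms and behavioural changes were observed continuously at 4, 8, 12 and 24 h, and onset was recorded. Deaths were also recorded.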

Staphylococcus aureus [16] = test: Antibacterial activity against Staphylococcus aureus assessed as zone of inhibition at 500 ug/ml after 24 hrs by agar diffusion method; format: functional; settings: read-out: IZ; summary of the method: as §2
Trichophyton rubrum [17] = test: Antifungal activity against Trichophyton rubrum at 1000 ug/ml after 72 hrs by agar diffusion method; format: functional; settings: read-out: DIZ; summary of the method: as §1
Mus musculus [18] = test: Toxicity in Swiss albino mouse assessed as behavioral changes at 1000 to 3000 mg/kg, po administered as single dose measured at 4th to 24th hrs; format: organism-based; design: dose 1000-3000 mg/kg, route oral; settings: in vivo; summary of the method: as §4
Bacillus subtilis [19] = test: Antibacterial activity against Bacillus subtilis assessed as zone of inhibition at 500 ug/ml after 24 hrs by agar diffusion method; format: functional; settings: read-out: IZ; summary of the method: as §2
Aspergillus niger [20] = test: Antifungal activity against Aspergillus niger at 500 ug/ml after 72 hrs by agar diffusion method; format: functional; settings: read-out: DIZ; summary of the method: as §1
Aspergillus niger [21] = test: Antifungal activity against Aspergillus niger at 1000 ug/ml after 72 hrs by agar diffusion method; format: functional; settings: read-out: DIZ; summary of the method: as §1
Salmonella typhimurium [22] = test: Antibacterial activity against Salmonella Typhimurium assessed as zone of inhibition at 500 ug/ml after 24 hrs by agar diffusion method; format: functional, Salmonella enterica subsp. enterica serovar Typhimurium; settings: Salmonella enterica, read-out: IZ; summary of the method: as §2
Pseudomonas aeruginosa [23] = test: Antibacterial activity against Pseudomonas aeruginosa ATCC 27853 assessed as zone of inhibition at 500 ug/ml after 24 hrs by agar diffusion method; format: functional; settings: ATCC 27853, 24 h, read-out: IZ; summary of the method: as §2
Staphylococcus aureus [24] = test: Antibacterial activity against Staphylococcus aureus assessed as zone of inhibition at 1000 ug/ml after 24 hrs by agar diffusion method; format: functional; settings: read-out: IZ; summary of the method: as §2

SMILES | zone of inhibition at 1000 µg/mL (Nannizzia gypsea [1]) | zone of inhibition at 500 µg/mL (Candida albicans [2]) | zone of inhibition at 1000 µg/mL (Salmonella typhimurium [3]) | zone of inhibition at 1000 µg/mL (Aspergillus flavus [4]) | zone of inhibition at 500 µg/mL (Trichophyton rubrum [5]) | zone of inhibition at 1000 µg/mL (Candida albicans [6]) | zone of inhibition at 500 µg/mL (Aspergillus flavus [7]) | zone of inhibition at 500 µg/mL (Escherichia coli [8]) | zone of inhibition at 1000 µg/mL (Clostridium perfringens [9]) | zone of inhibition at 1000 µg/mL (Bacillus subtilis [10]) | zone of inhibition at 1000 µg/mL (Pseudomonas aeruginosa [11]) | zone of inhibition at 1000 µg/mL (Escherichia coli [12]) | zone of inhibition at 500 µg/mL (Clostridium perfringens [13]) | zone of inhibition at 500 µg/mL (Nannizzia gypsea [14]) | zone of inhibition at 500 µg/mL (Staphylococcus aureus [16]) | zone of inhibition at 1000 µg/mL (Trichophyton rubrum [17]) | zone of inhibition at 500 µg/mL (Bacillus subtilis [19]) | zone of inhibition at 500 µg/mL (Aspergillus niger [20]) | zone of inhibition at 1000 µg/mL (Aspergillus niger [21]) | zone of inhibition at 500 µg/mL (Salmonella typhimurium [22]) | other results
COC(=O)/C=C1/C(=O)NC(=S)N1/N=C/c1c[nH]nc1-c1ccc(SC)cc1 | 5 mm | 4 mm | 12 mm | 7 mm | 15 mm | 5 mm | 6 mm | 9 mm | 16 mm | 10 mm | 16 mm | 12 mm | 15 mm | 4 mm | 5 mm | 16 mm | 9 mm | 9 mm | 10 mm | 11 mm | Activity (Mus musculus [15]): Non-toxic; Activity (Mus musculus [18]): Non-toxic; zone of inhibition at 500 µg/mL (Pseudomonas aeruginosa [23]): 15 mm; zone of inhibition at 1000 µg/mL (Staphylococcus aureus [24]): 6 mm
Clc1cc(-c2n[nH]cc2-c2nc(-c3ccccc3)c(-c3ccccc3)[nH]2)c(Cl)s1 | 5 mm | 9 mm | 7 mm | 10 mm | 9 mm | 10 mm | 9 mm | 5 mm | 8 mm | 4 mm | 6 mm | 6 mm | 7 mm | 4 mm | 5 mm | 10 mm | 3 mm | 9 mm | 10 mm | 6 mm | zone of inhibition at 500 µg/mL (Pseudomonas aeruginosa [23]): 5 mm; zone of inhibition at 1000 µg/mL (Staphylococcus aureus [24]): 6 mm
CSc1ccc(-c2n[nH]cc2-c2nc(-c3ccc(Br)cc3)c(-c3ccc(Br)cc3)[nH]2)cc1 | 4 mm | 11 mm | 4 mm | 13 mm | 7 mm | 12 mm | 12 mm | 2 mm | 4 mm | 5 mm | 3 mm | 3 mm | 3 mm | 3 mm | 2 mm | 8 mm | 4 mm | 5 mm | 6 mm | 3 mm | zone of inhibition at 500 µg/mL (Pseudomonas aeruginosa [23]): 2 mm; zone of inhibition at 1000 µg/mL (Staphylococcus aureus [24]): 3 mm
Clc1ccc(-c2n[nH]cc2-c2nc(-c3ccc(Br)cc3)c(-c3ccc(Br)cc3)[nH]2)c(Cl)c1 | 4 mm | 8 mm | 4 mm | 5 mm | 9 mm | 9 mm | 4 mm | 4 mm | 3 mm | 5 mm | 5 mm | 5 mm | 2 mm | 3 mm | 3 mm | 10 mm | 4 mm | 4 mm | 5 mm | 3 mm | zone of inhibition at 500 µg/mL (Pseudomonas aeruginosa [23]): 4 mm; zone of inhibition at 1000 µg/mL (Staphylococcus aureus [24]): 4 mm
Brc1ccc(-c2nc(-c3c[nH]nc3-c3ccc(-c4ccccc4)cc3)[nH]c2-c2ccc(Br)cc2)cc1 | 2 mm | 2 mm | 3 mm | 4 mm | 3 mm | 3 mm | 3 mm | 2 mm | 2 mm | 4 mm | 2 mm | 3 mm | 1 mm | 1 mm | 1 mm | 4 mm | 3 mm | 2 mm | 3 mm | 2 mm | zone of inhibition at 500 µg/mL (Pseudomonas aeruginosa [23]): 1 mm; zone of inhibition at 1000 µg/mL (Staphylococcus aureus [24]): 2 mm
Cc1ccc(-c2n[nH]cc2-c2nc(-c3ccc(Br)cc3)c(-c3ccc(Br)cc3)[nH]2)cc1 | 2 mm | 3 mm | 4 mm | 3 mm | 2 mm | 4 mm | 2 mm | 3 mm | 3 mm | 4 mm | 2 mm | 4 mm | 2 mm | 1 mm | 2 mm | 3 mm | 3 mm | 2 mm | 3 mm | 3 mm | zone of inhibition at 500 µg/mL (Pseudomonas aeruginosa [23]): 1 mm; zone of inhibition at 1000 µg/mL (Staphylococcus aureus [24]): 3 mm
Clc1cc(-c2n[nH]cc2-c2nc(-c3ccc(Br)cc3)c(-c3ccc(Br)cc3)[nH]2)c(Cl)s1 | 3 mm | 5 mm | 2 mm | 4 mm | 5 mm | 6 mm | 3 mm | 3 mm | 5 mm | 2 mm | 4 mm | 4 mm | 4 mm | 2 mm | 2 mm | 6 mm | 1 mm | 3 mm | 4 mm | 1 mm | zone of inhibition at 500 µg/mL (Pseudomonas aeruginosa [23]): 3 mm; zone of inhibition at 1000 µg/mL (Staphylococcus aureus [24]): 3 mm
